Reference: ChEMBL document CHEMBL4371041, “Synthesis and evaluation of thieno[3,2-d]pyrimidine derivatives as novel FMS inhibitors” (Bioorg Med Chem Lett, 2019)

How the values were obtained:
[1] = Half life in CD-1 mouse at 3 mg/kg, iv; format: ADME, organism-based; settings: in vivo
[2] = Cmax in CD-1 mouse at 3 mg/kg, iv; format: ADME, organism-based; set-up: dose 3 mg/kg, route intravenous; settings: in vivo
[3] = Volume of distribution in CD-1 mouse at 3 mg/kg, iv; format: ADME, organism-based; settings: in vivo
[4] = Clearance in CD-1 mouse at 3 mg/kg, iv; format: ADME, organism-based; settings: in vivo
[5] = AUC (0 to 7 hrs) in CD-1 mouse at 10 mg/kg, po; format: ADME, organism-based; set-up: time < 7 hr, dose 10 mg/kg, route oral; settings: in vivo
Cytochrome P450 2C9 = Cytochrome P450 2C9 (Homo sapiens, UniProt P11712); test: Inhibition of CYP2C9 in human liver microsomes by LC-MS/MS analysis; format: ADME
Method in brief: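 Reversible CYP inhibition measured in human liver microsomes; metabolite formation quantified by LC/MS/MS.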

[6] = Volume of distribution in CD-1 mouse at 10 mg/kg, po; format: ADME, organism-based; settings: in vivo
[7] = Clearance in CD-1 mouse at 10 mg/kg, po; format: ADME, organism-based; settings: in vivo
MDA-MB-231 [8] = test: Antiinvasive activity against human MDA-MB-231 cells after 72 hrs by luciferase reporter-based matrigel-coated transwell assay; format: functional, cell-based
Method in brief: (§1)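 Invasion of luciferase-expressing MDA-MB-231 cells assessed in a system including RAW264.7 mouse macrophages, across a dose range including 1 μM; invasion read by luciferase signal relative to untreated control.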

MDA-MB-231 [9] = test: Antiinvasive activity against human MDA-MB-231 cells at 1 uM after 72 hrs by luciferase reporter-based matrigel-coated transwell assay relative to control; format: functional; method in brief: as §1
MDA-MB-231 [10] = test: Growth inhibition of human MDA-MB-231 cells at 5 uM after 24 hrs by MTS assay relative to control; format: functional; settings: MDA-MB-231, 24 h, read-out: GI
[11] = molecular target: Discoidin domain-containing receptor 2 (Homo sapiens, UniProt Q16832); test: Inhibition of recombinant human N-terminal His6-tagged DDR2 (467 to end residues) expressed in baculovirus infected Sf21 insect cells using Axltide as substrate in presence of [gamma-33P]-ATP or [gamma-32P]-ATP
Method in brief: (§2)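 Kinase panel of twenty-eight enzymes; IC50 values determined with ATP at the respective Km of each kinase.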

[12] = molecular target: RAF proto-oncogene serine/threonine-protein kinase (Homo sapiens, UniProt P04049, Y340D/Y341D); test: Inhibition of recombinant human N-terminal GST-tagged c-RAF Y340D/Y341D double mutant (306 to 648 residues) expressed in baculovirus infected Sf21 insect cells using MEK1(K97R) as substrate in presence of [gamma-33P]-ATP or [gamma-32P]-ATP
[13] = molecular target: Fibroblast growth factor receptor 1 (Homo sapiens, UniProt P11362); test: Inhibition of recombinant human N-terminal GST-tagged FGFR1 (456 to 765 residues) expressed in baculovirus infected Sf21 insect cells using IGF-IRtide (12-527) as substrate in presence of [gamma-33P]-ATP or [gamma-32P]-ATP; method in brief: as §2
[14] = molecular target: Aurora kinase B/Inner centromere protein (Homo sapiens) (UniProt Q96GD4+Q9NQS7); test: Inhibition of recombinant human full length C-terminal His6-tagged Aurora B/N-terminal GST-tagged INCENP (821 to end residues) expressed in baculovirus infected Sf21 insect cells at 1 uM in presence of [gamma-33P]-ATP or [gamma-32P]-ATP relative to control
[15] = molecular target: Epidermal growth factor receptor (Homo sapiens) (UniProt P00533); test: Inhibition of recombinant human N-terminal GST-tagged EGFR (696 to end residues) expressed in baculovirus infected Sf21 insect cells at 1 uM using Angiotensin2 peptide as substrate in presence of [gamma-33P]-ATP or [gamma-32P]-ATP relative to control
[16] = molecular target: Ephrin type-A receptor 5 (Homo sapiens) (UniProt P54756); test: Inhibition of recombinant human N-terminal His6-tagged EphA5 (655 to 956 residues) expressed in baculovirus infected Sf21 insect cells at 1 uM using Axltide as substrate in presence of [gamma-33P]-ATP or [gamma-32P]-ATP relative to control
[17] = molecular target: Insulin-like growth factor 1 receptor (Homo sapiens) (UniProt P08069); test: Inhibition of Mg/ATP-autoactivated recombinant human N-terminal His6-tagged IGFR1 (959 to end residues) expressed in baculovirus infected Sf21 insect cells at 1 uM in presence of [gamma-33P]-ATP or [gamma-32P]-ATP relative to control
[18] = molecular target: Tyrosine-protein kinase Lck (Homo sapiens) (UniProt P06239); test: Inhibition of recombinant human full-length N-terminal His6-tagged LCK expressed in baculovirus infected Sf21 insect cells at 1 uM in presence of [gamma-33P]-ATP or [gamma-32P]-ATP relative to control
[19] = molecular target: Hepatocyte growth factor receptor (Homo sapiens) (UniProt P08581); test: Inhibition of recombinant human N-terminal His6-tagged Met (974 to end residues) expressed in baculovirus infected Sf21 insect cells at 1 uM using KKKSPGEYVNIEFG as substrate in presence of [gamma-33P]-ATP or [gamma-32P]-ATP relative to control
[20] = molecular target: Proto-oncogene tyrosine-protein kinase receptor Ret (Homo sapiens) (UniProt P07949); test: Inhibition of recombinant human N-terminal GST-tagged Ret (658 to end residues) expressed in baculovirus infected Sf21 insect cells at 1 uM using IFG-1Rtide as substrate in presence of [gamma-33P]-ATP or [gamma-32P]-ATP relative to control
[21] = molecular target: Ribosomal protein S6 kinase alpha-1 (Homo sapiens) (UniProt Q15418); test: Inhibition of RSK1 (unknown origin) at 1 uM in presence of [gamma-33P]-ATP or [gamma-32P]-ATP relative to control
[22] = molecular target: Proto-oncogene tyrosine-protein kinase Src (Homo sapiens) (UniProt P12931); test: Inhibition of recombinant human N-terminal His6-tagged Src (1 to 530 residues) expressed in baculovirus infected Sf21 insect cells at 1 uM in presence of [gamma-33P]-ATP or [gamma-32P]-ATP relative to control
[23] = molecular target: High affinity nerve growth factor receptor (Homo sapiens) (UniProt P04629); test: Inhibition of recombinant human N-terminal His6-tagged TrkA (440 to end residues) expressed in baculovirus infected Sf21 insect cells at 1 uM using KKKSPGEYVNIEFG as substrate in presence of [gamma-33P]-ATP or [gamma-32P]-ATP relative to control
[24] = molecular target: Maternal embryonic leucine zipper kinase (Homo sapiens, UniProt Q14680); test: Inhibition of recombinant human N-terminal GST-tagged MELK (1 to 340 residues) expressed in baculovirus infected Sf21 insect cells at 1 uM using KKLNRTLSFAEPG as substrate in presence of [gamma-33P]-ATP or [gamma-32P]-ATP relative to control
[25] = molecular target: Ephrin type-B receptor 4 (Homo sapiens) (UniProt P54760); test: Inhibition of recombinant human N-terminal His6-tagged EphB4 (561 to end residues) expressed in baculovirus infected Sf21 insect cells using poly (Glu, Tyr) (4:1) as substrate in presence of [gamma-33P]-ATP or [gamma-32P]-ATP relative to control; settings: concentration not given here
Chain of Ephrin type-B receptor 4 (Homo sapiens) (P54760 whole entry): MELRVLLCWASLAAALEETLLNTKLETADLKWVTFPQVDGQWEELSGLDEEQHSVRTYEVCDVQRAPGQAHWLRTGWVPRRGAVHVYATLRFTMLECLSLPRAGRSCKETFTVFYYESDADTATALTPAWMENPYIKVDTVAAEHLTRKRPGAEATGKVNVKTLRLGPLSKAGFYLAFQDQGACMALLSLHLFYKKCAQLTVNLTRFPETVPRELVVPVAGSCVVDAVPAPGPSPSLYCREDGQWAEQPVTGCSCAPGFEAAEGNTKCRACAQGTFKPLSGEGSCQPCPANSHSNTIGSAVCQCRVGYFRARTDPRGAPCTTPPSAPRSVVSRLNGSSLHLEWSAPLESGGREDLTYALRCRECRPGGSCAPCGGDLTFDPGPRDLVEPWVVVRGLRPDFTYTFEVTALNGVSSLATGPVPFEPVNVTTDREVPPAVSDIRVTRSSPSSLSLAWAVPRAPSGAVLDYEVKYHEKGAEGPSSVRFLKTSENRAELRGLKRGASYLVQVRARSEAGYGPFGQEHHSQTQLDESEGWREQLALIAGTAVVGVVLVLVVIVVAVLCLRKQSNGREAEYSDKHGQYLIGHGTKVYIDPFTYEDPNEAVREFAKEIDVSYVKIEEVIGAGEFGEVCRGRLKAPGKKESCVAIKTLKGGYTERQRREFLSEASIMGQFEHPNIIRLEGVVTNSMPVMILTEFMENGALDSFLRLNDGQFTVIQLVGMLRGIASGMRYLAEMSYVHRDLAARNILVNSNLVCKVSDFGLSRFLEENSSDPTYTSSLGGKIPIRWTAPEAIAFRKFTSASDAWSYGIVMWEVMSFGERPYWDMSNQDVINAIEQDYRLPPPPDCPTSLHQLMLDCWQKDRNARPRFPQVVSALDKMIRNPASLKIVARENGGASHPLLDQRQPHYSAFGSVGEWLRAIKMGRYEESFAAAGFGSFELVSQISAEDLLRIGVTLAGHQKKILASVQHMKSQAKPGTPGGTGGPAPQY

Chain of Maternal embryonic leucine zipper kinase (Q14680 whole entry, looked up, the tested form may be a part): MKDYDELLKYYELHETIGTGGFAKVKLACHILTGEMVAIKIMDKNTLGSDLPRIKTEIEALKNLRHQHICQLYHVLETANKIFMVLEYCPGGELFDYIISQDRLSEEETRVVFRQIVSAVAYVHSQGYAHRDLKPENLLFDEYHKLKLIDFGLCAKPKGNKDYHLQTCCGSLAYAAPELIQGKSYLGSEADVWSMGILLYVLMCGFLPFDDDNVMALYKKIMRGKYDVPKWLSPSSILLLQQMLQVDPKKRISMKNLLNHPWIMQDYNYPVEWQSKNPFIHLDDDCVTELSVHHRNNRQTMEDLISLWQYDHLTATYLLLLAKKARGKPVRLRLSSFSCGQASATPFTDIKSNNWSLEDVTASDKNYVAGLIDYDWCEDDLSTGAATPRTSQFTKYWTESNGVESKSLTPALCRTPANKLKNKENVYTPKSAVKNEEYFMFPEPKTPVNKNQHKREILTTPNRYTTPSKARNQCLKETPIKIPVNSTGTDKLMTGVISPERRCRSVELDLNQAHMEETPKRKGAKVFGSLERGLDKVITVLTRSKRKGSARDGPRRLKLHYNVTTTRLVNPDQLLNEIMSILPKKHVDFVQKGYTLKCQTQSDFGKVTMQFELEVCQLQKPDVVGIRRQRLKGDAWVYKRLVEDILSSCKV
Chain of High affinity nerve growth factor receptor (Homo sapiens) (P04629 33-796 limits assumed): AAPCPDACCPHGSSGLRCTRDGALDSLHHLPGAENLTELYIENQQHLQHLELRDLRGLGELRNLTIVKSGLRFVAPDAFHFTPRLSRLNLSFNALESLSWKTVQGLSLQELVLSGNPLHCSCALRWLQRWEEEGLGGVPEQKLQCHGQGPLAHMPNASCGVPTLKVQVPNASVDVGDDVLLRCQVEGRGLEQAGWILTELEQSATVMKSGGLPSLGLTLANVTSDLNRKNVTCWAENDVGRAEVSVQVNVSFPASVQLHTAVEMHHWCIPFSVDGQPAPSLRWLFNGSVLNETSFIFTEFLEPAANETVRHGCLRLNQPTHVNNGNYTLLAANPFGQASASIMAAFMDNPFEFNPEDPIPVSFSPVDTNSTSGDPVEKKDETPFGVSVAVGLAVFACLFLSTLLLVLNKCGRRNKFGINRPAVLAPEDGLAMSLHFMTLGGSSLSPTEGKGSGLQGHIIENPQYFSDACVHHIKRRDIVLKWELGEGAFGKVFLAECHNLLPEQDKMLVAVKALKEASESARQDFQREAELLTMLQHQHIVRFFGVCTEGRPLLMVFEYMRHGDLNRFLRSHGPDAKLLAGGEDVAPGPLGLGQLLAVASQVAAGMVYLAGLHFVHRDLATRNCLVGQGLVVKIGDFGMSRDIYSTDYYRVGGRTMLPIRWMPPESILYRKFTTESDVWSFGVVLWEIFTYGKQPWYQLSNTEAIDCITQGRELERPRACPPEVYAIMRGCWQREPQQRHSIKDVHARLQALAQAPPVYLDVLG
Chain of Discoidin domain-containing receptor 2 (Q16832 whole entry, the tested form may be a part): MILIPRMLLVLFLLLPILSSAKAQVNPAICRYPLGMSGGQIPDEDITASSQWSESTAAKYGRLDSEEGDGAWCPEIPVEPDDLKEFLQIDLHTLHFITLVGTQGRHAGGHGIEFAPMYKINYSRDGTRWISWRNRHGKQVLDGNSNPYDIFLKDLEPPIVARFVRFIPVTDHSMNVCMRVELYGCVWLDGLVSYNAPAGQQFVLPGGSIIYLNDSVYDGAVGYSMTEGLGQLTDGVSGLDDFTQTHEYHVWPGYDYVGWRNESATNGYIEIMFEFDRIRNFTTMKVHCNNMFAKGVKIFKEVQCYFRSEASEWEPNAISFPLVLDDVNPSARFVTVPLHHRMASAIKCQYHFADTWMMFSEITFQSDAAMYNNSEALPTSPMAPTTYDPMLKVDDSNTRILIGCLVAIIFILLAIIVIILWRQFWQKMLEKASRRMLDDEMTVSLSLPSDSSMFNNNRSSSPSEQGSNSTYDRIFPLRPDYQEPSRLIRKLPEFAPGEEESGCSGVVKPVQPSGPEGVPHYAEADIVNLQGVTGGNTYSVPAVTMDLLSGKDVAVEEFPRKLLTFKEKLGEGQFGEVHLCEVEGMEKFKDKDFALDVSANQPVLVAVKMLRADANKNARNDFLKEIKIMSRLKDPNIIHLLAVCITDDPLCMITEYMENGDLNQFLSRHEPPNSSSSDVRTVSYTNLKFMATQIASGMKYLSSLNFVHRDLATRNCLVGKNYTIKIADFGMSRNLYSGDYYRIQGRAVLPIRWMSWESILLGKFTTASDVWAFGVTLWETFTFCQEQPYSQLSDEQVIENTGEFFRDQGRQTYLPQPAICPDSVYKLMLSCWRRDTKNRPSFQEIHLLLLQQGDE
Chain of Proto-oncogene tyrosine-protein kinase Src (Homo sapiens) (P12931 2-536 limits assumed): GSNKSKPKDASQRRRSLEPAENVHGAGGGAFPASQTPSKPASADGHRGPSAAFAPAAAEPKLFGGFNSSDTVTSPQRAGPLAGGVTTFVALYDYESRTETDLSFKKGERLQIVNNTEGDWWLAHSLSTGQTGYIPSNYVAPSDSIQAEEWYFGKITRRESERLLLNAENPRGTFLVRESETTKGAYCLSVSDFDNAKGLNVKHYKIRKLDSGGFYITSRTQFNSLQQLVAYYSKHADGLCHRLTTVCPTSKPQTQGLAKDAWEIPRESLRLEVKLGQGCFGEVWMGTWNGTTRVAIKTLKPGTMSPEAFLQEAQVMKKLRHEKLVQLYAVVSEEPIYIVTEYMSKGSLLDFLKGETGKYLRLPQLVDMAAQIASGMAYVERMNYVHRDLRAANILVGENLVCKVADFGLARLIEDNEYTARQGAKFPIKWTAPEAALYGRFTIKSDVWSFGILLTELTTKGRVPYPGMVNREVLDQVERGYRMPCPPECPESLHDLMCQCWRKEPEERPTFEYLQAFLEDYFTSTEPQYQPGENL
Chain of Cytochrome P450 2C9 (P11712 whole entry): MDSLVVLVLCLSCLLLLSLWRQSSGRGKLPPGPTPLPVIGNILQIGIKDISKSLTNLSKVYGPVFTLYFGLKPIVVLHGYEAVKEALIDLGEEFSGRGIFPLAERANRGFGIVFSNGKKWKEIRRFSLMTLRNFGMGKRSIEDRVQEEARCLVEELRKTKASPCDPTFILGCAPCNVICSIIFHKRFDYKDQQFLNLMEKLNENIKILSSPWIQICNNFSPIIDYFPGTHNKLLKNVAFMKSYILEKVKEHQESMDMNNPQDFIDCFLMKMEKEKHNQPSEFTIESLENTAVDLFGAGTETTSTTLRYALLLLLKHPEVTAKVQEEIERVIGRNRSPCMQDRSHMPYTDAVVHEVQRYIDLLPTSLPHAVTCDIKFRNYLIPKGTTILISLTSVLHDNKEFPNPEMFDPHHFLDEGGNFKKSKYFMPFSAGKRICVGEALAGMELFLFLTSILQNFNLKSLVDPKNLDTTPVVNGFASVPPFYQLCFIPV
Chain of Tyrosine-protein kinase Lck (Homo sapiens) (P06239 2-509 limits assumed): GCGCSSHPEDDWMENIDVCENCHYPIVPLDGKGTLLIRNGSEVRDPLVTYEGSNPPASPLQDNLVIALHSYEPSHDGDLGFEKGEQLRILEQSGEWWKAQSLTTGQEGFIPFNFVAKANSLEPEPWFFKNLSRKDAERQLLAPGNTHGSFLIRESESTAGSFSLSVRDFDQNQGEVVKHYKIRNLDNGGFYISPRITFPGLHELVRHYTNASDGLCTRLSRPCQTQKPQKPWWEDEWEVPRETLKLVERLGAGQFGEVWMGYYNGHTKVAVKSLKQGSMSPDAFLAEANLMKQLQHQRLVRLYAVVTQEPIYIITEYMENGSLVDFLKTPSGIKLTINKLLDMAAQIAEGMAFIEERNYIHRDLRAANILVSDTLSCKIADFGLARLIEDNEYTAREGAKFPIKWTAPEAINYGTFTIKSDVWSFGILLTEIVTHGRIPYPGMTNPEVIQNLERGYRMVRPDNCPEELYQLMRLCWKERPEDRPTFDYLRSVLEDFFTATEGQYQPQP

With `Cc1cccc(Cn2nc(C)c3c(NC(=O)c4csc5c(N)ncnc45)cccc32)n1` the half-life [1] was 1.6 h, the Cmax [2] was 2.55 µg/mL and the Vd [3] was 2 L/kg. It also gave a clearance [4] of 0.9 L/h/kg, an AUC(0-t) at 7 h [5] of 4.04 µg·h/mL and an IC50 (Cytochrome P450 2C9) greater than 20 µM. For the same compound, the Vd [6] was 7.5 L/kg, the CL/F [7] was 2 L/h/kg and the Activity (MDA-MB-231 [8]) was “Dose-dependent effect”. It also gave an Activity (MDA-MB-231 [9]) of 67%, an inhibition of growth at 5 µM (MDA-MB-231 [10]) of 20% and an IC50 [11] of 0.064 µM. For the same compound, the IC50 [12] was 0.08 µM, the IC50 [13] was 0.145 µM and the inhibition [14] was -3%. For the same compound, the inhibition [15] was -2%, the inhibition [16] was -9% and the inhibition [17] was 56%. The inhibition [18] was 20%, the inhibition [19] was -9% and the inhibition [20] was -2%. It also gave an inhibition [21] of 14%, an inhibition [22] of 4% and an inhibition [23] of 27%. For the same compound, the inhibition [24] was greater than 60% and the inhibition [25] was 2%.
